Source: PubChem BioAssay
GRIN3A LBD mod – modulators (binders) of human NR3A ligand-binding domain | NR3A LBD differential scanning fluorimetry, Tm shift; 0% = protein alone, 100% = glycine-bound protein | 2.5% of 340,000 active | Tm shift relative to glycine control, % at 25 µM | AID 1259313;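 active means melting temperature shift of at least 10% of the positive control shift, at one fixed dose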
EBV gp42 block – inhibitors of Epstein-Barr virus glycoprotein 42 | 0.42% of 220,000 active | Q1HVG2 | Fluorescence polarization binding assay, mP read-out | inhibition, % (tested at 21.74 µM); in the data active means inhibition above about 50%
Target sequence (Q1HVG2 whole entry, looked up): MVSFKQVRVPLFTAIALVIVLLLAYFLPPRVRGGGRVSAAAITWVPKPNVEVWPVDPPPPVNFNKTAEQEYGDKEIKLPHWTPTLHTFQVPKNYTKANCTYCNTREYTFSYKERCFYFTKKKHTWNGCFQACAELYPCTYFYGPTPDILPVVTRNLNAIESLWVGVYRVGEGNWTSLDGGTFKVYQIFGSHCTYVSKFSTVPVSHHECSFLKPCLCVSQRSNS
WT yeast gro inh – growth inhibition of WT yeast, mitochondrial fusion screen. mitochondrial fusion phenotypic screen, WT strain. inhibition, % at 10 µM. 2.1% of 190,000 active; in the data active means inhibition above about 58%; tested in S. cerevisiae
CHOP inhibitor – CHOP inhibition in unfolded protein response. inhibition, % at 10 µM. 3.8% of 220,000 active. CHO-K1 CHOP-promoter luciferase, tunicamycin-induced, 15-18 h;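 active means compounds that reduced the stress-induced luciferase reporter signal by more than about 70% of percent inhibition, limit read from the data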;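 further: 0% = tunicamycin plus vehicle and 100% = wells without tunicamycin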
TbMetRS inhib – blocks T. brucei methionyl-tRNA synthetase activity. AID 624268. purified T. brucei MetRS, ATP depletion, Kinase-Glo luminescence. 0.4% of 360,000 active. inhibition, % at 11.9 µM;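 active means inhibition above a per-plate cutoff of the control wells' mean inhibition plus 3 SD, cut at about 5.5% in these data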;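 further: 0% = DMSO wells median and 100% = median of wells with control inhibitor compound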
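Test system: purified T. brucei MetRS enzyme. Also added: ATP, methionine and E. coli bulk tRNA substrates. Compound: 11.9 µM single point. Schedule: 15 min enzyme-compound preincubation, 2 h reaction, 10 min detection, 25 °C. Signal: luciferase luminescence of residual ATP, Kinase-Glo. Evaluation: percent inhibition versus plate control medians. Controls: DMSO wells, low control.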
MPTP block – inhibitors of mitochondrial permeability transition pore | AID 602449 | 1.4% of 360,000 active | isolated mouse mitochondria, Ca2+ swelling absorbance, 30 min | inhibition, % at 10 µM;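 active means inhibition of 50% or more, scaled per plate between neutral and stimulator controls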;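 further: 0% = DMSO wells given calcium and 100% = 1 mM EGTA wells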
The depositor's hits bear a star; / = not tested or not shown. Most compounds without a hit are left out; they make up all but 6.4% or so of the library.

SMILES	GRIN3A LBD mod	EBV gp42 block	WT yeast gro inh	CHOP inhibitor	TbMetRS inhib	MPTP block
COCCNC(=O)C1CC(=O)N(c2ccc(F)c(Cl)c2)C1 (configuration not stated)	0	/	16	/	0	-2
COc1ccc(C(=O)O/N=C(\C)c2ccccc2)cc1	-1	6	75*	5	-4	1
COc1ccc(C2CC(c3ccc4ccccc4c3)=NN2C(=O)CSc2ncccn2)cc1 (configuration not stated)	19*	-44	12	9	0	2
O=C(c1ccc(S(=O)(=O)N2CCCC2)cc1)N1CCCCC1	1	/	/	/	0	-3
Cc1ccccc1OCCNc1cc(N2CC(C)NC(C)C2)ccc1[N+](=O)[O-] (configuration not stated)	-33	-1	87*	16	0	9
CC(C)(C)NNC(=S)Nc1cccc(F)c1	-2	-2	/	-3	0	0
Cc1[nH]n(-c2ccccc2)c(=O)c1N=Nc1ccccc1	1	-18	-2	95*	0	6
O=[N+]([O-])c1cccnc1Oc1ccc(C2SCCS2)cc1	1	-2	/	-14	-1	1
CC(C)COc1ccc(S(=O)(=O)n2cc(F)c(=O)[nH]c2=O)cc1	-2	-1	-11	1	-1	-2
COc1ccc(NC(=S)NNC(=O)CNc2ccc(Cl)cc2)cc1	12*	-11	-13	31	0	2
O=C(NCCOc1ccccc1)c1ccccc1[N+](=O)[O-]	5	-1	0	4	-1	0
COc1ccc(-c2n[nH]c(C)c2-c2ccc(Cl)cc2)c(O)c1	10*	1	49	93*	-1	5
Cc1cccc(C(=O)NCCCn2ccnc2)c1C	1	/	/	/	0	0
COc1ccc(CN2C[C@@H](CO)O[C@@H](n3cnc4c(NCCCO)ncnc43)C2)cc1	/	/	/	/	0	0
Cc1nc(S/C(=C/c2ccc(-c3cccc(Cl)c3)o2)C(=O)O)n[nH]1	0	-33	71*	-2	0	1
COCCn1c(SCc2ccccc2Cl)nc2c1c(=O)[nH]c(=O)n2C	-2	-4	/	48	-1	-1
Cc1ccc(N=C2NC(=O)S/C2=C\c2ccco2)cc1	-1	-2	8	100*	0	41
COc1cc2c(cc1NC(=S)Nc1ccccc1C)oc1ccccc12	0	-14	-6	40	0	4
COc1ccc(/C=N/NC(=O)Nc2cccc3nsnc23)c(OC)c1	3	-17	0	47	-1	1
O=C(O)c1ccc(S(=O)(=O)c2ccc3c(c2)C(=O)N(NC(=O)c2ccccc2)C3=O)cc1	23*	-3	3	13	0	-1
CCOC(=O)C1CCN(S(=O)(=O)c2ccc(-c3ccc(=O)[nH]n3)o2)CC1	-1	/	/	/	0	-2
CC1CCc2sc(C(=O)OCC(=O)NCc3ccccc3)cc2C1 (configuration not stated)	1	-15	-1	63	-1	1
CNc1oc(C)nc1S(=O)(=O)c1ccccc1	15*	3	5	-16	0	-2
N#C/C(=C/c1ccc(OC(=O)c2ccc(Br)s2)cc1)c1nc2ccccc2[nH]1	3	/	/	/	0	0
COc1cccc(-c2csc(N3CCN(CC(=O)NNC(=O)c4ccc(Cl)cc4)CC3)n2)c1	/	-18	-4	40	-1	0
SMILES	GRIN3A LBD mod	EBV gp42 block	WT yeast gro inh	CHOP inhibitor	TbMetRS inhib	MPTP block
O=C(CSc1nnc(NC(=O)c2ccco2)s1)Nc1ccccc1Cl	-2	/	/	/	0	-1
COc1ccc(C(=O)NC2(C(F)(F)F)C(=O)N(Cc3ccco3)C3=C2C(=O)CC(C)(C)C3)cc1OC (configuration not stated)	0	77*	14	-9	-2	-3
CCCc1c(C(=O)Nc2cc(C(C)(C)C)on2)cnn1-c1ccccc1	1	-2	/	20	0	7
CCOc1ccc(NC(=O)CCNS(=O)(=O)c2cccc3nonc23)cc1	-3	/	/	/	0	0
O=C1NC(c2cccc(OCc3ccccc3)c2)Nc2ccccc21 (configuration not stated)	13*	/	/	/	0	0
O=C(N/N=C/c1ccc[nH]1)c1c[nH]c2ccccc12	32*	/	/	/	0	-1
Cc1nc2c(-c3ccccc3)c(C)[nH]n2c(=O)c1Cc1ccccc1	-5	-4	13	-29	0	-1
CC(C)[C@H]1COCCS(=O)(=O)N1Cc1ccccc1-c1ccccc1	0	/	/	/	-1	0
CCOC(=O)C1CCN(S(=O)(=O)c2c(C)n[nH]c2C)CC1	-1	-13	67*	13	-1	-3
O=C(Nc1ccc2c(c1)OCO2)c1cccc(F)c1	-21	-11	9	-2	-1	-4
COc1ccccc1[C@H]1C(c2ccccc2)=NN(c2ccccc2)[C@@H]1CO	2	/	/	/	1	1
COC(=O)c1cc(NC(=O)CC(=O)c2cccc(N)c2)cc(C(=O)OC)c1	/	/	/	/	0	1
CC(C)Cn1c(N)c(C(=O)NCC2CCCO2)c2nc3ccccc3nc21 (configuration not stated)	-9	5	60*	23	2	0
C=CCN1C(=O)C(Cc2ccc(C)cc2)S/C1=N/N=C/c1ccco1 (configuration not stated)	0	-23	-13	76*	-1	0
Cc1ccc(-c2nnc(SCC(=O)N/N=C/c3ccccc3C(=O)O)n2-c2ccccc2)cc1	/	-6	12	-6	/	/
N#C/C(=N\O)c1nc2ccccc2[nH]1	22*	-16	0	24	-1	0
C=C1c2cccc(O)c2C(=O)C2C(=O)[C@]3(O)C(=O)C(C(N)=O)C(=O)[C@@H](N(C)C)[C@@H]3[C@@H](O)[C@H]12 (some centres not stated)	-8	/	/	/	1	9
COc1ccc(Nc2nc(C)nc3c2oc2ccccc23)cc1	/	/	/	/	0	1
CCOC(=O)Cc1ccc(NC(=O)c2ccc(C(C)(C)C)cc2)cc1	-4	11	26	86*	-2	-3
CCOC(=O)/C(C#N)=C\c1ccc(N2CCN(C/C=C/c3ccccc3)CC2)cc1	-5	131*	35	10	-1	3
COc1ccc(OC)c(NC(=O)NNC(=O)c2cc3occc3[nH]2)c1	0	/	/	/	9.2*	0
Cc1nn(Cc2ccc(Cl)cc2)c(=O)n1N(C)c1ncc(C(F)(F)F)cc1Cl	1	-10	6	81*	0	-1
O=C(Nc1cccc(Cl)c1)OCc1cn(-c2ccccc2)nn1	11*	-14	4	34	2	2
Cc1ccc(C(c2nnnn2Cc2cccs2)N2CCN(Cc3ccc4c(c3)OCO4)CC2)cc1 (configuration not stated)	0	-7	6	44	-1	1
COc1ccc2c(c1)CN(C)S(=O)(=O)c1ccccc1-2	13*	/	/	/	-1	1
